Data on six compounds can be found in ChEMBL document CHEMBL4014355 (J Med Chem, 2017).

The nature of data set [1]: Stability of compound in cell culture media at 0.5 mM after 7 days by Waters ACQUITY UPLC analysis.
Data set [2] concerns MV4-11. Put plainly: Cytotoxicity against human MV4-11 cells harboring MLL-AF4 fusion protein assessed as cell growth inhibition at 0.69 uM after 4 days by WST8 assay. Format: functional. As to conditions: MV4-11, 96 h, read-out: GI. Background: Formazan colour is commonly taken as a measure of viable cells.
The test system of data set [3] is MV4-11. Put plainly: Cytotoxicity against human MV4-11 cells harboring MLL-AF4 fusion protein assessed as cell growth inhibition at […] after 7 days by WST8 assay. It is filed as functional. The settings on record: MV4-11, 168 h, read-out: GI.
Data set [4] concerns HL-60. Put plainly: Cytotoxicity against human HL60 cells lacking MLL translocation assessed as cell growth inhibition after 4 days by WST8 assay. Format: cell-based. As to conditions: HL-60, 96 h. The procedure, abridged:
(§1)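 Cells (MOLM-13 with MLL-AF9, MV4-11 with MLL-AF4, HL-60 with no MLL fusion) seeded at 1 × 10^4 cells/well and exposed to a range of inhibitor concentrations for 4 days, with 0.2% DMSO final in the medium. Viability was read by WST-8 kit. Three independent experiments, each in triplicate.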

The subject of data set [5] is MOLM-13. In words: Cytotoxicity against human MOLM13 cells harboring MLL-AF9 fusion protein assessed as cell growth inhibition at 0.38 uM after 4 days by WST8 assay. Format: functional. As to conditions: MOLM-13, 96 h, read-out: GI.
The subject of data set [6] is MOLM-13. Put plainly: Cytotoxicity against human MOLM13 cells harboring MLL-AF9 fusion protein assessed as cell growth inhibition after 4 days by WST8 assay. The settings on record: MOLM-13, 96 h. Format: functional, cell-based. The essentials: as §1
Data set [7] deals with Histone-lysine N-methyltransferase 2C (Homo sapiens) (UniProt Q8NEZ4). In words: Inhibition of MLL3 (unknown origin) H3K4 methyltransferase activity using biotinyl-H3 peptide (1 to 21 residues) and using [3H]-S adenosylmethionine as methyl donor up to 100 uM after 1 hr by scintillation counting.
Sequence of Histone-lysine N-methyltransferase 2C (Homo sapiens) (Q8NEZ4 whole entry, the tested form may be a part): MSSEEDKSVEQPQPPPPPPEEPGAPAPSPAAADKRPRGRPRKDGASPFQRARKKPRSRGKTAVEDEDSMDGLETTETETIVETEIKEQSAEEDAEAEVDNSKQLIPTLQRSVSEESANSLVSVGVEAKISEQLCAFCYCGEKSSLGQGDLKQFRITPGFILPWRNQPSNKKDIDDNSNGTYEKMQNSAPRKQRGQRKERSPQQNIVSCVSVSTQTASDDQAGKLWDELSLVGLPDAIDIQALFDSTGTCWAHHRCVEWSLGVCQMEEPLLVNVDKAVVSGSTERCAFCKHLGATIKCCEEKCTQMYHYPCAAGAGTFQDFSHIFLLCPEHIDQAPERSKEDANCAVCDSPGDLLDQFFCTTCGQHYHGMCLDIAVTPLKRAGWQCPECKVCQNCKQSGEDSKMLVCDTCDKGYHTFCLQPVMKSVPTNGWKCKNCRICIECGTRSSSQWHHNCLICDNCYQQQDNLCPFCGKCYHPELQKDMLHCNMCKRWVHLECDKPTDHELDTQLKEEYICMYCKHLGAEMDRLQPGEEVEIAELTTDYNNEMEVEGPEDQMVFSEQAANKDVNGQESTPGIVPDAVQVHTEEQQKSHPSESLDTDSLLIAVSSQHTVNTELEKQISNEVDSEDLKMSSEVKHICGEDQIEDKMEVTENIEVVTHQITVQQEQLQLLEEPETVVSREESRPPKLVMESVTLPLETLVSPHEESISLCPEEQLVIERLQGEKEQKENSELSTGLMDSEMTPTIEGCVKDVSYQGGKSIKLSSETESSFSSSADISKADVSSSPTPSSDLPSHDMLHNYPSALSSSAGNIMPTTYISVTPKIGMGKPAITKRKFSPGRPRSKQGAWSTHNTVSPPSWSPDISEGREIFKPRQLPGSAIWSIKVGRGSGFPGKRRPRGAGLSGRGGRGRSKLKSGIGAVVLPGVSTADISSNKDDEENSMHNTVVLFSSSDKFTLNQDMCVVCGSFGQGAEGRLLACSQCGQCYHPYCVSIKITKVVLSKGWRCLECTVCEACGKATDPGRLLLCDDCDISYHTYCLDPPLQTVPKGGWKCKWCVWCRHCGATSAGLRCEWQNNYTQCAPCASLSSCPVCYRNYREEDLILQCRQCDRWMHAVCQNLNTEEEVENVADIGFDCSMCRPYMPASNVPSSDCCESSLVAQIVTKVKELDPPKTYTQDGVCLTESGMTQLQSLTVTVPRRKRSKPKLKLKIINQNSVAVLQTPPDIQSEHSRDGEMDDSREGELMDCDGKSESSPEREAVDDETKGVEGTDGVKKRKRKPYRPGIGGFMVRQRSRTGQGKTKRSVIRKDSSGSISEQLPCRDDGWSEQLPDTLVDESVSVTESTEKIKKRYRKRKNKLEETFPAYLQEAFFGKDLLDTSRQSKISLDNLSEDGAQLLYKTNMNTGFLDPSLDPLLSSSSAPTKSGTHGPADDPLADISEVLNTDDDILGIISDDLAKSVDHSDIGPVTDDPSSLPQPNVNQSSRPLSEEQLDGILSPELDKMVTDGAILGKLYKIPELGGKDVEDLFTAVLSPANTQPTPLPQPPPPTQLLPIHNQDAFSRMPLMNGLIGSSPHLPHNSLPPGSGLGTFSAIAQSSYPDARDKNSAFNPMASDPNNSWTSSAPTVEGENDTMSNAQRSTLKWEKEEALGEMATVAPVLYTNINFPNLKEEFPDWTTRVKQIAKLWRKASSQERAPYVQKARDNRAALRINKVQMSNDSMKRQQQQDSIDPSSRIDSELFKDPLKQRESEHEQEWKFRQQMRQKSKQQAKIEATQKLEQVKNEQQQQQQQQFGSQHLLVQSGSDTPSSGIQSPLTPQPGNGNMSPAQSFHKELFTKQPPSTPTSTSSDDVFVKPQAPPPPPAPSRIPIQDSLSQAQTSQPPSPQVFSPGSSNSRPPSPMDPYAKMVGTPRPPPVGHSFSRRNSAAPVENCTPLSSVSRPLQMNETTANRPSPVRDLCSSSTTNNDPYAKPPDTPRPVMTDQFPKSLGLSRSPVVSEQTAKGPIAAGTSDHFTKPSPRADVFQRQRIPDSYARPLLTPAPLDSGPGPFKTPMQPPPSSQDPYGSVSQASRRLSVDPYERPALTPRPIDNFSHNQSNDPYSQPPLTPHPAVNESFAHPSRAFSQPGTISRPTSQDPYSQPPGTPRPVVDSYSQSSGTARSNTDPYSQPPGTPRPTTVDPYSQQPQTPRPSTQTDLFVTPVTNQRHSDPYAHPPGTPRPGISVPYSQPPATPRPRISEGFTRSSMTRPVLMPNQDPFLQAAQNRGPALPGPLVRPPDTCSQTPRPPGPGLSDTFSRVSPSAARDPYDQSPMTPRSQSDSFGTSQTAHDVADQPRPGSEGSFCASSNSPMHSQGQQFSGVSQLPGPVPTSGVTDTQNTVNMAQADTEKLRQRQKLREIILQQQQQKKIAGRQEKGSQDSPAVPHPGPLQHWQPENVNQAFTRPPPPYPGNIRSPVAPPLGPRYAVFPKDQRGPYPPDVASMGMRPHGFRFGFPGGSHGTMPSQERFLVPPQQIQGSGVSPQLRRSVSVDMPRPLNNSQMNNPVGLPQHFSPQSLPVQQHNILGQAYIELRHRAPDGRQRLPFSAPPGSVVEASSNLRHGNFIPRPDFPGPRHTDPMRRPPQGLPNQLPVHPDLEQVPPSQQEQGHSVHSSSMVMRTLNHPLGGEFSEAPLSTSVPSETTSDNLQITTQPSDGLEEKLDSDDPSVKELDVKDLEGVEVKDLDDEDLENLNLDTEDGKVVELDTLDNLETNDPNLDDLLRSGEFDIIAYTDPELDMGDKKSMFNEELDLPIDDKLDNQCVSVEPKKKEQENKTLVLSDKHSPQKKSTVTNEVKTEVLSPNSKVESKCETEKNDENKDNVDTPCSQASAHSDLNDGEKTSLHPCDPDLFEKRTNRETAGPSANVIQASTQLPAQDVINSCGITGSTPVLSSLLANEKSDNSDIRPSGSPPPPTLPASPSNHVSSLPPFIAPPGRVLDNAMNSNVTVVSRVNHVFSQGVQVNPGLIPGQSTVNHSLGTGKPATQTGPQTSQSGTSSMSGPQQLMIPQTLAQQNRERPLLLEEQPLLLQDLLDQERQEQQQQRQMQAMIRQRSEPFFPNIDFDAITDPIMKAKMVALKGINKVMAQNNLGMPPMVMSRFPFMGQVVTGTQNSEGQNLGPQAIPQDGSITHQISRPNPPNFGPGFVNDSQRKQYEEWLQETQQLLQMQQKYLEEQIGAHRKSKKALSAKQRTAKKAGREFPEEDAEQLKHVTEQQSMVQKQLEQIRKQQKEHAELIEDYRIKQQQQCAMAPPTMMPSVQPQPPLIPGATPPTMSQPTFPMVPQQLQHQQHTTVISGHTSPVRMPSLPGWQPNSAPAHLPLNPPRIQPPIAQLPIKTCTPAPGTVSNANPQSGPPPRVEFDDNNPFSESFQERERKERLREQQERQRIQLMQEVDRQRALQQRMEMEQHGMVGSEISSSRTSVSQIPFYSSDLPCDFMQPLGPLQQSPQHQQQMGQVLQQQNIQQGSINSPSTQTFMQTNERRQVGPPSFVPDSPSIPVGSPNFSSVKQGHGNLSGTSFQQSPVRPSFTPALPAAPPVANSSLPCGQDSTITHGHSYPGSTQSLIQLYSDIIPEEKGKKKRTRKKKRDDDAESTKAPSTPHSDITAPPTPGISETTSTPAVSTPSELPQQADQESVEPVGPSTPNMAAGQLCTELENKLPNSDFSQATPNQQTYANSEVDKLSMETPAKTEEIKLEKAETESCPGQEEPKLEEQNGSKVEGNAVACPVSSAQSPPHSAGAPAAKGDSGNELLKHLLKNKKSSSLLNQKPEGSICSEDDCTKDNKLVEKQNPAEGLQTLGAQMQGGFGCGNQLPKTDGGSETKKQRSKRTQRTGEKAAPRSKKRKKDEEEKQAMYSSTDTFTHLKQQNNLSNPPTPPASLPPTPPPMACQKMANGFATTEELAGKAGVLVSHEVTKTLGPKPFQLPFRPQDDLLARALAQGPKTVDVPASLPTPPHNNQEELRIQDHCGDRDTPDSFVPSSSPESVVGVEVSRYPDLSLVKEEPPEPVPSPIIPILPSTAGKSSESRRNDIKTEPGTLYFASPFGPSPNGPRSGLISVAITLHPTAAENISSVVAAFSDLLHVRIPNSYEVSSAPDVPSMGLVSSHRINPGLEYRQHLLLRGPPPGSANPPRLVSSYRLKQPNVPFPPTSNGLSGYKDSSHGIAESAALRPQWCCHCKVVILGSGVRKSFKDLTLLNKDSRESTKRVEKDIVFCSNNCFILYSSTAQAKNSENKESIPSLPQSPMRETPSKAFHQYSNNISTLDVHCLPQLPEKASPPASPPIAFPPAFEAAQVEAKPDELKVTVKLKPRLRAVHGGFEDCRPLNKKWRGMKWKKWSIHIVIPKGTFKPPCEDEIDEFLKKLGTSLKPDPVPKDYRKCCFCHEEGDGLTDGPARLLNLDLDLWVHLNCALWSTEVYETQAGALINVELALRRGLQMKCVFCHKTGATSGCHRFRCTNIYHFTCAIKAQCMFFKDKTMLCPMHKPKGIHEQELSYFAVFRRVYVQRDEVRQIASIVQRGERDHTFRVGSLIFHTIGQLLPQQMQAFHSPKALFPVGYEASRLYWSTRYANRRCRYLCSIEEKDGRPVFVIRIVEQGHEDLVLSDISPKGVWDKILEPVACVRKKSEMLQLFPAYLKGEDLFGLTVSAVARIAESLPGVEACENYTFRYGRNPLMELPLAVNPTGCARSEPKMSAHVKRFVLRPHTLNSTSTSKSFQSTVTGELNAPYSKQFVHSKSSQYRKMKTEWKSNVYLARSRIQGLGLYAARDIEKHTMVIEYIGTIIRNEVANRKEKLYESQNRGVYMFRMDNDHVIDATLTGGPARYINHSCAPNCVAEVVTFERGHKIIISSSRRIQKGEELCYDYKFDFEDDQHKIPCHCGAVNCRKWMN
Data set [8] relates to MV4-11. Put plainly: Cytotoxicity against human MV4-11 cells harboring MLL-AF4 fusion protein assessed as cell growth inhibition after 4 days by WST8 assay. It is filed as functional, cell-based. The settings on record: MV4-11, 96 h. The essentials: as §1
The test system of data set [9] is MOLM-13. Put plainly: Cytotoxicity against human MOLM13 cells harboring MLL-AF9 fusion protein assessed as cell growth inhibition at 0.10 uM after 7 days by WST8 assay. It is filed as functional. As to conditions: MOLM-13, 168 h, read-out: GI.
A short description of data set [10]: Selectivity ratio of IC50 for human HL60 cells lacking MLL translocation to IC50 for human MOLM13 cells harboring MLL-AF9 fusion protein.
Data set [11] deals with Histone-lysine N-methyltransferase SETD1B (Homo sapiens) (UniProt Q9UPS6). In words: Inhibition of […] (unknown origin) H3K4 methyltransferase activity using biotinyl-H3 peptide (1 to 21 residues) and using [3H]-S adenosylmethionine as methyl donor up to 100 uM after 1 hr by scintillation counting.
The nature of data set [12]: Half life in human microsomes. Format: ADME, Microsome.
In data set [13] the test system is MOLM-13. In words: Cytotoxicity against human MOLM13 cells harboring MLL-AF9 fusion protein assessed as cell growth inhibition after 7 days by WST8 assay. Format: functional, cell-based. As to conditions: MOLM-13, 168 h. The procedure, abridged: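 Long-term treatment of MOLM-13 plated at 5 × 10^4 cells/mL. Viability measured by WST-8 on day 4. Then 10% of viable cells were moved to fresh medium at the same compound concentration and cultured 3 more days, with viability read again on day 7.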

The target in data set [14] is Histone-lysine N-methyltransferase SETD1A (Homo sapiens) (UniProt O15047). Put plainly: Inhibition of SET1a (unknown origin) H3K4 methyltransferase activity using biotinyl-H3 peptide (1 to 21 residues) and using [3H]-S adenosylmethionine as methyl donor up to 100 uM after 1 hr by scintillation counting.
The nature of data set [15]: Half life in rat microsomes. Format: ADME, Microsome.
The nature of data set [16]: Half life in mouse microsomes. Format: ADME, Microsome.
Data set [17] concerns the target Histone-lysine N-methyltransferase 2B (Homo sapiens) (UniProt Q9UMN6). Put plainly: Inhibition of MLL2 (unknown origin) H3K4 methyltransferase activity using biotinyl-H3 peptide (1 to 21 residues) and using [3H]-S adenosylmethionine as methyl donor up to 100 uM after 1 hr by scintillation counting.
Data set [18] can be described thus: Inhibition of 5-FAM tracer binding to WDR5 delta23 mutant (24 to 334 residues) (unknown origin) expressed in Escherichia coli Rosetta 2 (DE3) cells after 3 hrs by fluorescence polarization assay. More on the design: species or system Homo sapiens. In general terms: Polarisation of emitted light reports the rotation of a fluorescent probe.
Data set [19] has as its target MLL1-ASH2L/RbBP5/WDR5/DPY30 (Homo sapiens, UniProt P61964). Put plainly: Inhibition of human N-terminal GST-tagged MLL1 (3735 to 3973 residues) interaction with human full length N-terminal 6xHis-tagged ASH2L/N-terminal 6xHis-tagged human full length RbBP5/human N-terminal 6xHis-tagged WDR5/human full length N-terminal 6xHis-tagged DPY30 assessed as decrease in H3K4me1-2 methylation preincubated for 30 mins followed by SAM/nucleosome mixture addition measured after 120 mins in absence of light by AlphaLISA assay. It is filed as protein assay. (In general: Alpha assays give light when donor and acceptor beads are brought close together.)

Data set [20] addresses Histone-lysine N-methyltransferase 2D (Homo sapiens) (UniProt O14686). In words: Inhibition of MLL4 (unknown origin) H3K4 methyltransferase activity using biotinyl-H3 peptide (1 to 21 residues) and using [3H]-S adenosylmethionine as methyl donor up to 100 uM after 1 hr by scintillation counting.
Data set [21] concerns MV4-11. In words: Cytotoxicity against human MV4-11 cells harboring MLL-AF4 fusion protein assessed as cell growth inhibition after 7 days by WST8 assay. Format: functional, cell-based. As to conditions: MV4-11, 168 h. The essentials:
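MV4-11 cells (MLL-AF4) plated at 5 × 10^4 cells/mL and treated with the compound. WST-8 viability was read on day 4. Then 10% of viable cells were moved to fresh medium with the same compound concentrations and cultured 3 more days. The day-7 read was also by WST-8.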

Data set [22] in a line: Selectivity ratio of IC50 for human HL60 cells lacking MLL translocation to IC50 for human MV4-11 cells harboring MLL-AF4 fusion protein.

Active and inactive are the calls of the source. The rule behind the calls is not given here. Bounds are passed on as bounds.

`CC[C@@H]1NC(=O)[C@H](CCCNC(=N)NC)NC(=O)[C@](C)(NC(=O)C(C)C)CCNC(=O)[C@@H](c2ccccc2)NC1=O.O=C(O)C(F)(F)F`: in data set [1], the Stability entry is “Stable”. Besides, the inhibition of growth at 0.69 µM in data set [2] is 75%. Also, the inhibition of growth at […] in data set [3] was > 95%. In addition, the IC50 (as a rule, the concentration needed to halve the response being measured) amounted to 8560 nM in data set [4]; 210 nM in data set [6]; 250 nM in [8]; 100 nM in data set [13]; 0.9 nM in data set [18]; 12.7 nM in data set [19]. In addition, the IC50 in [21] amounted to 290 nM. Besides, the inhibition of growth at 0.38 µM in [5] worked out at 75%. The inhibition result in data set [7], in data set [11], in data set [14], in data set [17] and in [20] was “inactive” each time. For the same compound, the inhibition of growth at 0.1 µM in [9] was > 95%. In addition, the “Ratio IC50” value in data set [10] and in data set [22] was >30 throughout. Moreover, the half-life in data set [12], in [15] and in [16] was > 1 h in each case. The Ki (in general, the equilibrium dissociation constant of an inhibitor or competing ligand from its target) in data set [18] is < 1 nM.
In the case of `CC[C@@H]1NC(=O)[C@H](CCCNC(=N)N)NC(=O)[C@](C)(NC(=O)C(C)C)CCCCNC(=O)[C@@H](c2ccccc2)NC1=O.O=C(O)C(F)(F)F`, in data set [4], the IC50 was > 100000 nM. For the same compound, the half-life in [12], in data set [15] and in [16] was > 1 h each time.
Consider `CC[C@@H]1NC(=O)[C@H](CCCNC(=N)N)NC(=O)[C@](C)(NC(=O)C(C)C)CCCCN(C)C(=O)[C@@H](c2ccc(F)cc2)NC1=O.O=C(O)C(F)(F)F`, for which the IC50 in data set [4] came out at 60000 nM; in data set [6], 16200 nM; in data set [8], 5200 nM; in data set [18], 1.6 nM; in [19], 138 nM. Also, the half-life in data set [12], in data set [15] and in data set [16] was > 1 h in each case. Moreover, in data set [18], the Ki was < 1 nM.
As for `CC[C@@H]1NC(=O)[C@H](CCCNC(=N)N)NC(=O)[C@](C)(NC(=O)C(C)C)CCCNC(=O)[C@@H](c2ccccc2)NC1=O.O=C(O)C(F)(F)F`, the IC50 amounted to 46800 nM in data set [4]; 1280 nM in data set [6]; 1290 nM in data set [8]; 0.97 nM in [18]; 84.8 nM in data set [19]. Further, the “Ratio IC50” value in data set [10] and in data set [22] was >30 each time. The half-life in data set [12], in [15] and in data set [16] was > 1 h each time. Also, in data set [18], the Ki was < 1 nM.
For the compound `CC[C@@H]1NC(=O)[C@H](CCCNC(=N)N)NC(=O)[C@](C)(NC(=O)C(C)C)CCNC(=O)[C@@H](c2ccccc2)NC1=O.O=C(O)C(F)(F)F`, the IC50 in [4] was 17400 nM; in [6] it was 280 nM; in [8] it was 460 nM; in data set [18], 1.08 nM; in [19], 12.6 nM. Besides, the “Ratio IC50” value in data set [10] and in data set [22] was >30 each time. The half-life in data set [12], in data set [15] and in data set [16] was > 1 h throughout. For the same compound, the Ki in data set [18] was < 1 nM.
On to `CC[C@@H]1NC(=O)[C@H](CCCNC(=N)N)NC(=O)[C@](C)(NC(=O)C(C)C)CCCCN(C)C(=O)[C@@H](c2ccccc2)NC1=O.O=C(O)C(F)(F)F`, for which the half-life in data set [12], in data set [15] and in data set [16] was > 1 h each time. Moreover, the IC50 worked out at 1.6 nM in [18] and 190 nM in [19]. Further, in data set [18], the Ki is < 1 nM.
